These results are taken from PMC7335720 (Saudi Pharmaceutical Journal : SPJ, 2020).

As usually defined, the AUC(0-inf) is the area under the concentration-time curve extrapolated to infinity. As usually defined, the Cmax is the peak of the concentration-time curve. The half-life is the time in which the quantity being followed falls by half. Higher therefore signals slow loss.

The nature of this data set: Pharmacokinetic study after single oral dose in rabbits. The format is in vivo. The settings on record: male, rabbit, plasma, 2.58 mg/kg. An outline of the steps:
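Twelve healthy fasted male rabbits (≈1.5 kg), 12 h fast, two groups. Single oral dose suspended in CMC: 2.58 mg/kg parent drug, or 6.45 mg/kg conjugate (2.58 mg/kg drug-equivalent). Water after 1 h. Plasma deproteinised with acetonitrile and filtered, then HPLC-UV at 248 nm (acetonitrile:water 50:50, isocratic, 1 mL/min) against a 1–50 μg/mL standard curve. AUC by linear trapezoidal method.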

Turning to `CC(C(=O)O)c1ccc(-c2ccccc2)c(F)c1` (stereo not shown) [Standard FLB, 2-(3-fluoro-4-phenylphenyl)propionic acid], the area under the curve AUC(0-inf) worked out at 190 ± 4 µg·h/mL, the peak level (Cmax) was 37300 ng/mL, the half-life is 276 ± 11.4 min and the k el is 4.17e-05 s⁻¹.
